The source of these data is ChEMBL document CHEMBL1156534, “Hemopressin is an inverse agonist of CB1 cannabinoid receptors” (Proc Natl Acad Sci U S A, 2007).

The target of assay [1] is Mu-type opioid receptor (Homo sapiens) (UniProt P35372). Description: Antagonist activity at mu opioid receptor expressed in HEK293 cells assessed as blockade of DAMGO-mediated decrease in secreted alkaline phosphatase activity at 1 uM after 6 hrs relative to control. It counts as functional, cell-based. An outline of the steps:
(§1)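 HEK-293 cells transiently co-transfected with pCRE-SeAP and a Flag-tagged receptor, 30,000 cells/well on poly-L-lysine. They were serum-starved 16–18 h, then exposed 6 h in serum-free medium to 10 μM forskolin (omitted for β2) plus the receptor agonist (100 nM), with or without peptide (1 μM). Heat-treated supernatant SeAP was read by CSPD chemiluminescence. Mean ± SEM, n = 6.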

The target in assay [2] is T1, Cannabinoid receptor 2 (Rattus norvegicus) (UniProt Q9QZN9).
T1 sequence (whole entry): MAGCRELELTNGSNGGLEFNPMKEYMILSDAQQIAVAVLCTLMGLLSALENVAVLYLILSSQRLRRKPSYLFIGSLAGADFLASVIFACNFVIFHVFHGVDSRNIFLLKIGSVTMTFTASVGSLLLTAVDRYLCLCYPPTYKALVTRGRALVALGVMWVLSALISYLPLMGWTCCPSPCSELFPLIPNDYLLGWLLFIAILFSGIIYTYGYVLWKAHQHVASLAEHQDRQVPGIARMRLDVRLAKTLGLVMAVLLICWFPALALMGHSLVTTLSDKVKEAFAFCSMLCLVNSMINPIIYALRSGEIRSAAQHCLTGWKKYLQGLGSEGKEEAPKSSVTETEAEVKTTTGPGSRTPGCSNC
Description: Antagonist activity at Long-Evans rat spleen CB2 receptor assessed as blockade of Hu210-induced increase in GTPgammaS binding. It counts as functional, tissue-based. An outline of the steps: (§2)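 Membranes (10 μg) came from striatum (CB1) or spleen (CB2). They were tested in GTPγS-binding or adenylyl cyclase assays with Hu-210 and test ligand (0–1 μM), or with Hu-210 curves with or without 10 μM peptide; a 1 μM single-point combination was also used. Mean ± SE of triplicates.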
For orientation: Binding of GTPγS marks nucleotide exchange on a G protein.

The target in assay [3] is Delta-type opioid receptor (Homo sapiens) (UniProt P41143). Put plainly: Antagonist activity at delta opioid receptor expressed in SKNSH cells at 100 nM by ELISA relative to control. Set-up: scale not given: the % may be the effect or the level left. Type of assay: functional, cell-based. (In general: An ELISA detects its analyte on a solid surface through an enzyme-linked reagent.)
Sequence of Delta-type opioid receptor (Homo sapiens) (P41143 whole entry): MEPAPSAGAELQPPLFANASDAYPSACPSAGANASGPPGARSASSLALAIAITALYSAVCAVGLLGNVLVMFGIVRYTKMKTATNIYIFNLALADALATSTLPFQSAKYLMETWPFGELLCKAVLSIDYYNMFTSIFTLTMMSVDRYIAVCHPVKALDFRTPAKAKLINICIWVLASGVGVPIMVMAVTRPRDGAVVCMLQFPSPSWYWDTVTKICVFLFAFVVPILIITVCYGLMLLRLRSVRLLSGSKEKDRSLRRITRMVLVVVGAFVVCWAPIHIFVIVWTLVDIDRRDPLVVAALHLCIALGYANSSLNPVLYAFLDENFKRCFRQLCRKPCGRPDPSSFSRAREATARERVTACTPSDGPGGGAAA

Assay [4] addresses Beta-2 adrenergic receptor (Homo sapiens) (UniProt P07550). Put plainly: Antagonist activity at beta2 adrenergic receptor expressed in SKNSH cells at 100 nM by ELISA relative to control. It counts as functional, cell-based. Set-up: scale not given: the % may be the effect or the level left.
Assay [5] addresses T2, Type-2 angiotensin II receptor (Homo sapiens) (UniProt P50052).
T2 sequence (whole entry): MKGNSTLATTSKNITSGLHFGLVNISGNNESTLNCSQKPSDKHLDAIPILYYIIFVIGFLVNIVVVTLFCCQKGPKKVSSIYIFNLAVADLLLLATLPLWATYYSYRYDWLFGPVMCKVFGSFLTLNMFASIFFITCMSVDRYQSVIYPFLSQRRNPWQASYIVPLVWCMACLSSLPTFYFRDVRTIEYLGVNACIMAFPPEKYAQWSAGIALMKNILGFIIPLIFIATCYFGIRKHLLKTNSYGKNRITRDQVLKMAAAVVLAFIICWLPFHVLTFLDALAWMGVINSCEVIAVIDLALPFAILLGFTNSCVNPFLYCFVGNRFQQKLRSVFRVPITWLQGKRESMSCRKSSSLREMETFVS
Put plainly: Antagonist activity at AT2 angiotensin receptor expressed in SKNSH cells assessed as blockade of angiotensin 2-induced increase in antibody recognition at 100 nM by ELISA. It counts as functional, cell-based. Set-up: scale not given: the % may be the effect or the level left.

In assay [6] the target is Beta-2 adrenergic receptor (Homo sapiens) (UniProt P07550). Description: Antagonist activity at beta2 adrenergic receptor expressed in HEK293 cells assessed as blockade of […] in secreted alkaline phosphatase activity at 1 uM after 6 hrs relative to control. Type of assay: functional, cell-based. The method in brief:
as §1

Assay [7] concerns the target Cannabinoid receptor 1 (Rattus norvegicus) (UniProt P20272). Put plainly: Antagonist activity at Long-Evans rat striatal membrane CB1 receptor assessed as blockade of Hu210-induced increase in GTPgammaS binding. Type of assay: functional. The method in brief: as §2
Assay [8] deals with Beta-2 adrenergic receptor (Homo sapiens) (UniProt P07550). Description: Antagonist activity at beta2 adrenergic receptor expressed in HEK293 cells assessed as blockade of secreted alkaline phosphatase activity at 1 uM after 6 hrs relative to control. Type of assay: functional, cell-based. An outline of the steps:
as §1

Assay [9] has as its system Rattus norvegicus. Description: Antihyperalgesic effects in Wistar rat assessed as reduction of carrageenan-induced paw pressure at 5 ug/kg, intrathecal after 3 hrs. Type of assay: functional, organism-based. An outline of the steps:
(§3)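 Male Wistar rats (200 g) received carrageenan 200 μg/paw intraplantar in saline into the right hind paw. Peptide was given at the same time: intraplantar 10 μg/paw, intrathecal 0.5 or 5 μg/kg, or oral 50 or 100 μg/kg; saline-treated rats served as controls. Paw-pressure withdrawal threshold (force ramp 16 g/s) was read at 0 and 3 h. n = 6–8.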

The target of assay [10] is Cannabinoid receptor 2 (Homo sapiens) (UniProt P34972). Description: Antagonist activity at CB2 receptor expressed in HEK293 cells assessed as blockade of secreted alkaline phosphatase activity at 1 uM after 6 hrs relative to control. It counts as functional, cell-based. An outline of the steps: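 HEK-293 cells transfected with 5 μg pCRE-SeAP plus 1 μg Flag-tagged CB₁ or CB₂ receptor, 30,000 cells/well, serum-starved 16–18 h. Stimulated 6 h in serum-free medium with 10 μM forskolin and 100 nM agonist, without or with 1 μM test peptide. Supernatant diluted in pH 7.2 buffer, heated 65°C 20 min, then CSPD chemiluminescence read. Mean ± SEM, n = 6.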
Sequence of Cannabinoid receptor 2 (Homo sapiens) (P34972 whole entry): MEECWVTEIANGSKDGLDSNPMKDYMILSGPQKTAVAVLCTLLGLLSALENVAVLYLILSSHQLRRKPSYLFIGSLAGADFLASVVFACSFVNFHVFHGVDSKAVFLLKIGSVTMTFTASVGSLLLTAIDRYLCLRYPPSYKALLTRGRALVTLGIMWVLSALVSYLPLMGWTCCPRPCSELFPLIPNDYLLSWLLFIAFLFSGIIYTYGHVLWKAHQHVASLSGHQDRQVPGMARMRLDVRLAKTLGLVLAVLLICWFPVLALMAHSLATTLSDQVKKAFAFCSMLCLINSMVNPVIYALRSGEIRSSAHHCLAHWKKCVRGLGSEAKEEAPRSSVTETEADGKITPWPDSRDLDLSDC

Assay [11] concerns Rattus norvegicus. Put plainly: Antihyperalgesic effects in Wistar rat assessed as reduction of carrageenan-induced paw pressure at 100 ug/kg, po after 3 hrs. It counts as functional, organism-based. An outline of the steps:
as §3
(Carrageenan injected into the paw causes an acute inflammation.)

Assay [12] concerns the target Cannabinoid receptor 1 (Rattus norvegicus) (UniProt P20272). Description: Antagonist activity at Long-Evans rat striatal membrane CB1 receptor assessed as blockade of Hu210-mediated decrease in adenylate cyclase activity. Type of assay: functional. An outline of the steps:
as §2

In assay [13] the test system is Rattus norvegicus. Description: Antihyperalgesic effects in Wistar rat assessed as reduction of carrageenan-induced paw pressure at 50 ug/kg, po after 3 hrs. It counts as functional, organism-based. An outline of the steps: as §3
Assay [14] deals with Rattus norvegicus. Description: Antihyperalgesic effects in Wistar rat assessed as reduction of carrageenan-induced paw pressure at 10 ug/kg, intraplantar after 3 hrs. Type of assay: functional, organism-based. An outline of the steps:
as §3

In assay [15] the target is Delta-type opioid receptor (Homo sapiens) (UniProt P41143). Put plainly: Antagonist activity at delta opioid receptor expressed in HEK293 cells assessed as blockade of secreted alkaline phosphatase activity at 1 uM after 6 hrs relative to control. It counts as functional, cell-based. An outline of the steps: as §1
Assay [16] concerns the target T3, Type-1 angiotensin II receptor (Homo sapiens) (UniProt P30556).
T3 sequence (whole entry): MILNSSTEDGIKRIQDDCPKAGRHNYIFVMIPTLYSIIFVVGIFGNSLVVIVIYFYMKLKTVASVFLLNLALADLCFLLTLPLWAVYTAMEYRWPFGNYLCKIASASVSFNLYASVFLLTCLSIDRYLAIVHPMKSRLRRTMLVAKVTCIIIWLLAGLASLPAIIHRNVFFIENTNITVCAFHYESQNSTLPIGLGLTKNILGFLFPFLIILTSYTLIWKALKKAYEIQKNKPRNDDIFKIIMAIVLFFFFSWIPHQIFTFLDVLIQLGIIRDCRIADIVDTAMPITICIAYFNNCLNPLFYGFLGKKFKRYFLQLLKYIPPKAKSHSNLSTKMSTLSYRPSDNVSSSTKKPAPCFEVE
Description: Antagonist activity at AT1 angiotensin receptor expressed in HEK293 cells assessed as blockade of secreted alkaline phosphatase activity at 1 uM after 6 hrs relative to control. It counts as functional, cell-based. The method in brief: as §1

Calls of active or inactive are those of the source.

Sequence of Beta-2 adrenergic receptor (Homo sapiens) (P07550 whole entry, looked up): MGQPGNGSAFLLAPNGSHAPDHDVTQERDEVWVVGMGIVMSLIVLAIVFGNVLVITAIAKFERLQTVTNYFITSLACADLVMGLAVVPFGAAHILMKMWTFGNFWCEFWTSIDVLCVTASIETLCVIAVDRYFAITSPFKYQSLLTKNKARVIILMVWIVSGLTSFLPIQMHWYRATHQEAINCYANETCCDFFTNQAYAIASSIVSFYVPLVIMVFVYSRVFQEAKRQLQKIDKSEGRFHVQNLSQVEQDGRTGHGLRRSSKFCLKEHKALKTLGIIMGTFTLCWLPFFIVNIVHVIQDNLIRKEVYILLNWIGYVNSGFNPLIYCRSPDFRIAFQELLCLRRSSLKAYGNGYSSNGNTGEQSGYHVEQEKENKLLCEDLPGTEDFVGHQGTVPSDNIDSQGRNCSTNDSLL
Sequence of Cannabinoid receptor 1 (Rattus norvegicus) (P20272 whole entry): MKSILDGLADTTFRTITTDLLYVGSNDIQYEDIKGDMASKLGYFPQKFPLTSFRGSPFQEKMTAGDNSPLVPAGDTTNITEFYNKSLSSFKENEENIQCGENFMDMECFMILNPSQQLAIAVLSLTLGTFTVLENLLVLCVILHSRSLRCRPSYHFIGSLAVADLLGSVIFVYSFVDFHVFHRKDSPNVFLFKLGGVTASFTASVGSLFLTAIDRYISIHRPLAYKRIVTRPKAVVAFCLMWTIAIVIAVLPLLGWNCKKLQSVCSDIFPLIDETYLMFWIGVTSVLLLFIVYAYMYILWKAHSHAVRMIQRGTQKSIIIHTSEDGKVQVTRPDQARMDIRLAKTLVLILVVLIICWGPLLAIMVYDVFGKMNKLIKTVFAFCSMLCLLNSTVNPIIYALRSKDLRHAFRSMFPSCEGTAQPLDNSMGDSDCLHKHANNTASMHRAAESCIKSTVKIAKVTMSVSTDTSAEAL
Sequence of Mu-type opioid receptor (Homo sapiens) (P35372 whole entry): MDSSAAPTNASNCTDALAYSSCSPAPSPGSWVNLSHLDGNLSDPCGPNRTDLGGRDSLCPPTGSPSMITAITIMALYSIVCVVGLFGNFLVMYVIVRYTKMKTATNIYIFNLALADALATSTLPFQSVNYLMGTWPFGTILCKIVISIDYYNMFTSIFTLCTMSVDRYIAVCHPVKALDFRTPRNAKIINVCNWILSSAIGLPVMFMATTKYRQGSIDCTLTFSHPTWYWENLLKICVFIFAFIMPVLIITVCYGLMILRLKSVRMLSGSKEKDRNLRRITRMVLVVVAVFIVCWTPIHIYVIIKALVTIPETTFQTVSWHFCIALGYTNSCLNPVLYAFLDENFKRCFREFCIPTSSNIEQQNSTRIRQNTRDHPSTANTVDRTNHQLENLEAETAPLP

In the case of `CC(C)C[C@H](NC(=O)[C@H](Cc1ccccc1)NC(=O)[C@H](CCCCN)NC(=O)[C@H](Cc1ccccc1)NC(=O)[C@H](CC(N)=O)NC(=O)[C@@H](NC(=O)[C@@H]1CCCN1)C(C)C)C(=O)N[C@@H](CO)C(=O)N[C@@H](Cc1cnc[nH]1)C(=O)O` [HEMOPRESSIN], the Activity in [1] was 0.61; in assay [3], 101%; in [4] it was 104%; in [5] it was 137%; in [6], 1.24; in assay [8], 0.96. Moreover, the figures for the Activity in assay [10], in assay [15] and in assay [16] were 0.94, 0.9 and 0.98, respectively. The outcome in [2] was inactive. For the same compound, the result in assay [7], in [9], in assay [11], in [12], in assay [13] and in assay [14] was Active.
